Data as given in ChEMBL document CHEMBL3853307, “Anti-inflammatory Effect of Methyl Gallate on Experimental Arthritis: Inhibition of Neutrophil Recruitment, Production of Inflammatory Mediators, and Activation of Macrophages” (J Nat Prod, 2016).
Calls of active or inactive are those of the source.

Legend:
[1] = system: Mus musculus; test: Antiinflammatory activity in C57BL/6 mouse assessed as inhibition of zymosan-induced neutrophil migration in articular cavity at 7 mg/kg, po administered 1 hr prior to zymosan challenge measured at 24 hrs relative to control; type: functional; settings: C57BL/6, po
How it was run: (§1)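 Male C57BL/6 mice, fasted overnight, dosed orally (vehicle saline/water, 200 μL) or i.p. 1 h before zymosan (500 μg in 25 μL saline, i.a., left knee). Knee swelling measured as change in transverse diameter from basal by digital caliper (mm). Synovial washes (PBS/EDTA) counted on a particle counter; differentials from May-Grünwald-Giemsa cytospins, cells ×10^5/cavity. Sampled at 6 and/or 24 h; seven mice/group.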

[2] = system: Mus musculus; test: Antiinflammatory activity in C57BL/6 mouse assessed as inhibition of zymosan-induced paw edema at 10 to 50 mg/kg, po administered 1 hr prior to zymosan challenge measured after 4 hrs by plethysmography; type: functional, organism-based
How it was run: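 C57BL/6 mice dosed orally (1−50 mg/kg) before intraplantar zymosan (100 μg/paw in 50 μL saline); contralateral paw got saline. Volume measured by plethysmography at 4 h, edema taken as right minus left paw (μL).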

[3] = system: J774.A1; test: Antiinflammatory activity in mouse J774A.1 cells assessed as inhibition of zymosan and IFNgamma-induced COX2 expression at 1 to 10 uM preincubated for 1 hr followed by zymosan and IFNgamma addition measured after 24 hrs by Western blot analysis; type: functional, cell-based
How it was run: (§2)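 J774A.1 cells in six-well plates pretreated 1 h (0.1−10 μM) before zymosan (10 μg per 10^5 cells) and/or IFN-γ (25 U/mL) for 24 h. Lysates (Tris/NaCl/MgCl2/0.5% NP40 with protease inhibitors); 30 μg protein run on 7.5% SDS-PAGE, transferred to PVDF, probed for COX-2, iNOS and α-tubulin.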

[4] = system: J774.A1; test: Antiinflammatory activity in mouse J774A.1 cells assessed as inhibition of zymosan and IFNgamma-induced IL6 production in cell-free supernatant at 0.1 to 10 uM preincubated for 1 hr followed by zymosan and IFNgamma addition measured after 24 hrs by sandwich ELISA; type: functional, cell-based
How it was run: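 J774A.1 macrophages (1 × 10^5/well, RPMI/10% FBS) adhered 24 h, preincubated 1 h with compound (0.1−10 μM) or dexamethasone (1 μM), then stimulated with zymosan (10 μg per 10^5 cells) and/or IFN-γ (25 U/mL) for 24 h. Supernatant IL-6 by sandwich ELISA; nitrite by Griess reaction at 540 nm. Quadruplicate wells, two experiments.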

[5] = system: Mus musculus; test: Antiinflammatory activity in C57BL/6 mouse assessed as inhibition of zymosan-induced bleeding in synovial tissue at 7 mg/kg, po administered 1 hr prior to zymosan challenge measured at 6 to 24 hrs by hematoxylin and eosin staining-based optical microscopy; type: functional, organism-based
How it was run: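 Mice dosed orally or i.p. 1 h before i.a. zymosan (500 μg/cavity) or saline. Whole knees taken at 6 and 24 h from six mice, fixed in 10% formalin 48 h, decalcified in 10% EDTA/PBS 1−2 weeks, paraffin-embedded. 5 μm sections H&E-stained and examined by light microscopy. Parameter scores summed into an arthritis index; means ± SEM, two experiments.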

[6] = system: Neutrophil; test: Antiinflammatory activity in C57BL/6 mouse neutrophils assessed as inhibition of neutrophil adhesion to TNFalpha-primed mouse tEnd.1 cells at 0.1 uM preincubated for 1 hr with neutrophils followed by tEND.1 cells addition measured after 1 hr by Giemsa staining-based light microscopic method; type: functional, cell-based
How it was run: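 tEnd.1 endothelioma cells (10^4/well, 24 h) primed with mouse TNF-α (10 ng/mL) for 4 h. Bone marrow neutrophils preincubated 1 h with compound (0.1 μM) or fucoidan (25 μg/mL), then added at 50 per tEnd.1 cell for 1 h at 37 °C with shaking. After washing and Giemsa staining, adhesion index = fraction of tEnd.1 with bound neutrophils × neutrophils per tEnd.1 × 100.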

[7] = system: Mus musculus; test: Antiinflammatory activity in C57BL/6 mouse assessed as inhibition of zymosan-induced neutrophil migration in articular cavity at 7 mg/kg, po administered 1 hr prior to zymosan challenge measured at 6 hrs relative to control; type: functional; settings: C57BL/6, po; how it was run: as §1
[8] = system: Mus musculus; test: Antiinflammatory activity in C57BL/6 mouse assessed as inhibition of zymosan-induced knee joint edema formation at 0.7 to 70 mg/kg, po administered 1 hr prior to zymosan challenge measured at 6 hrs; type: functional, organism-based; how it was run: as §1
[9] = system: Mus musculus; test: Antiinflammatory activity in C57BL/6 mouse assessed as inhibition of zymosan-induced LTB4 production in cell-free supernatant of knee joint synovial washes at 7 mg/kg, po administered 1 hr prior to zymosan challenge measured at 6 to 24 hrs by immunosorbent assay; type: functional, organism-based
How it was run: (§3)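 Male C57BL/6 mice (18−22 g), fasted overnight, dosed orally (in filtered water, 200 μL) or i.p. 1 h before i.a. zymosan (500 μg in 25 μL saline) into left knee; contralateral knee got vehicle. Synovial cavity washed twice with 150 μL PBS/10 mM EDTA at 6 and 24 h; washes spun 400g 10 min, 4 °C. Cytokines measured by sandwich ELISA, LTB4/PGE2 by EIA (pg/mL); six mice/group, two experiments.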

[10] = system: Mus musculus; test: Antiinflammatory activity in zymosan-induced C57BL/6 mouse pleurisy model assessed as reduction in neutrophil influx in thoracic cavity at 10 to 50 mg/kg, po administered 1 hr prior to zymosan challenge measured after 4 hrs using Grunwald-Giemsa-stained cytospin smear by light microscopy; type: functional, organism-based
How it was run: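 Oral pretreatment 1 h before intrathoracic zymosan (100 μg/cavity in 100 μL saline). Cavities washed at 4 h with 1 mL PBS/10 mM EDTA. Total leukocytes counted on a particle counter, differentials from May-Grünwald-Giemsa cytospins (×10^6/cavity). Supernatant after 400g 10 min assayed for total protein by Bradford.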

[11] = system: J774.A1; test: Antiinflammatory activity in mouse J774A.1 cells assessed as inhibition of zymosan and IFNgamma-induced iNOS expression at 1 to 10 uM preincubated for 1 hr followed by zymosan and IFNgamma addition measured after 24 hrs by Western blot analysis; type: functional, cell-based; how it was run: as §2
[12] = system: Mus musculus; test: Antiinflammatory activity in C57BL/6 mouse assessed as inhibition of zymosan-induced CXCL1/KC production in cell-free supernatant of knee joint synovial washes at 7 mg/kg, po administered 1 hr prior to zymosan challenge measured at 6 to 24 hrs by sandwich ELISA method; type: functional, organism-based; how it was run: as §3
[13] = Cytotoxicity against C57BL/6 mouse neutrophils assessed as cell viability at 100 uM after 2 hrs by lactate dehydrogenase assay relative to control; type: toxicity, Neutrophil; settings: read-out: Activity
How it was run: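 Bone-marrow neutrophils from C57BL/6 mice, Percoll-purified (65%/72% interface, ~85-90% purity), plated at 1 × 10^5 cells/well; fresh medium with or without Tween 20 (3%) or compound (0.01−100 μM), quadruplicate; 2 h incubation. LDH released into supernatant measured, 20−30 min at room temperature, stopped with 1 N HCl; absorbance 490 nm minus 690 nm background.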

[14] = system: Mus musculus; test: Antiinflammatory activity in C57BL/6 mouse assessed as inhibition of zymosan-induced total leukocyte accumulation in articular cavity at 7 mg/kg, po administered 1 hr prior to zymosan challenge measured at 6 hrs; type: functional, organism-based; how it was run: as §1

COC(=O)c1cc(O)c(O)c(O)c1 [GALLIC ACID METHYL ESTER]
≥ 92%: viability at 2 h, 100 µM [13]
active: inhibition [2] | inhibition [3] | inhibition [4] | inhibition [5] | inhibition [6] | inhibition [8] | inhibition [9] | Activity [10] | inhibition [11] | inhibition [12] | inhibition [14]
74%: inhibition in vivo at 7 mg/kg [1]
64%: inhibition in vivo at 7 mg/kg [7]
